Source: PubChem BioAssay (Broad Institute)
C2C12 statin: protects C2C12 myotubes from simvastatin toxicity; actives 0.78% (n = 330,000); ATP luminescence, 48 h; scaled: DMSO 0, geranylgeraniol control 100; rescue of ATP level, % at 7.49 µM; AID 602340;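 active means mean ATP rescue above about 67%, or every replicate alone reaching that limit, limit read from the data, passing the limit was not always enough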;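 further: myotubes were challenged with 10 µM simvastatin during compound exposure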
S100A4 inh HTS: S100A4-myosin IIA interaction inhibition. AID 652163. actives 0.14% (n = 360,000). S100A4/TAMRA-MyoIIA peptide fluorescence polarization. inhibition, % at 10.7 µM;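 active means mean inhibition of at least 70% across replicates, with every replicate also reaching that level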
Target sequence (P26447 whole entry, looked up): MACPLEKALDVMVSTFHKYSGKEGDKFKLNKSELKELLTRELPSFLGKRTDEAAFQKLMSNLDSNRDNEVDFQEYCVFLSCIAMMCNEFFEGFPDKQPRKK
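Material: S100A4 monomer (human). Medium: Calcium-containing HEPES buffer, pH 7.2. Probe or stimulus: labelled myosin peptide probe, 5 nM. Compound dosing: one concentration per compound. Timing: polarization read 5 min after assay mix addition, stable 5–60 min. Benchmarks: DMSO as neutral control, TFP as positive control.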
Cneo AK release: causes C. neoformans cell lysis; adenylate kinase release luminescence, 4 h; normalised: neutral wells 0, clomiphene wells 100; lysis activity, % at 15 µM; actives 0.2% (n = 360,000);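 active means mean lysis activity across replicates of at least 80%, whatever share of replicates individually reach that level; inactive means mean lysis activity below 80%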
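Assay system: C. neoformans cells. Amount: yeast cell density of 5 × 10^6 cells/mL. Technique: AK luminescence. Buffer or medium: YPD. Times: static 4 h at 37 °C with compound, 1 h detection. Dosing: single-point compound dose. Read-out: lysis from increased AK signal.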
PGC1a acetyl inh: lowers PGC1a acetylation signal in U2OS cells; AlphaScreen anti-acetyl-lysine; with virally co-expressed GCN5 acetyltransferase; inhibition, % at 15.6 µM; actives 0.17% (n = 350,000); AID 651687;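 active means every replicate shows inhibition of at least 40%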
SIRT5 block: sirtuin-5 (human) deacylase inhibition; actives 1.1% (n = 330,000); AID 652115; inhibition, % at 15 µM; Purified SirT5, succinyl-peptide AMC, trypsin-coupled fluorescence; in the data active means inhibition above about 15%
Target sequence (Q9NXA8 whole entry, looked up): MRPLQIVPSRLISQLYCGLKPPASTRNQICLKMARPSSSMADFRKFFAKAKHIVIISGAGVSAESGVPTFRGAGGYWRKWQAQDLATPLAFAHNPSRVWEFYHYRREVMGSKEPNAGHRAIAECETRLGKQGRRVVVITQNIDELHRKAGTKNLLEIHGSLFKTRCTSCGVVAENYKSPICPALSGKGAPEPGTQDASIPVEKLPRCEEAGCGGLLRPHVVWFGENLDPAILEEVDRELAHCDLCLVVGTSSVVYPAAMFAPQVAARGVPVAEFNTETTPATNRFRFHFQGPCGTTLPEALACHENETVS
Ecoli rRNA inh: selective bacterial rRNA inhibition in E. coli | actives 1.6% (n = 350,000) | GFP signal change (wild-type ribosome), % (test concentration not listed) | E. coli WT GFP vs humanized-ribosome RFP mutants, fluorescence, 24 h; active compounds read low; DMSO median 0, no signal -100 | AID 720706;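 active means significant combined selectivity score with lowered wild-type GFP, culture density cut under 30%, mutant RFP and density less affected; inactive means any of these conditions unmet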
A number is an active result. Hits are enriched below; roughly 3% of the tested compounds scored in any of these assays.

Screening O=C1CC(SC(=Nc2ccccc2)Nc2ccccc2)C(=O)N1c1cccc2ccccc12 (stereo not drawn) returned C2C12 statin 120, Cneo AK release inactive and PGC1a acetyl inh inactive.
COc1cccc(NC(=S)NC(=O)c2cncc(Br)c2)c1 was read as C2C12 statin inactive, S100A4 inh HTS inactive, Cneo AK release inactive, PGC1a acetyl inh inactive, SIRT5 block inactive and Ecoli rRNA inh -24.3.
`COC(=O)CN1C(=S)N(Cc2ccccc2)C(=O)C1CC(=O)Nc1ccc(OC)cc1` (stereo not drawn) gave C2C12 statin inactive.
Cc1cccc(NC(=S)N2N=CCC2c2ccccc2)c1 (stereo not drawn) was read as C2C12 statin inactive, S100A4 inh HTS inactive, Cneo AK release inactive, PGC1a acetyl inh inactive, SIRT5 block inactive and Ecoli rRNA inh -23.
For C[C@H](CO)N1C[C@H](C)[C@@H](CN(C)Cc2ccc(-c3ccccc3)cc2)Oc2c(NC(=O)c3ccncc3)cccc2C1=O the results were C2C12 statin inactive, S100A4 inh HTS inactive, Cneo AK release inactive, PGC1a acetyl inh inactive, SIRT5 block inactive and Ecoli rRNA inh inactive.
Cc1nc2cc(C(=O)N3CCc4ccccc43)ccc2n1-c1ccc(F)c(F)c1 was read as C2C12 statin inactive, S100A4 inh HTS inactive, Cneo AK release inactive, PGC1a acetyl inh inactive, SIRT5 block 16 and Ecoli rRNA inh inactive.
For Cc1coc2cc3oc(=O)c(Cc4ccccc4)c(C)c3cc12 the results were S100A4 inh HTS inactive, SIRT5 block inactive and Ecoli rRNA inh -22.
For COc1ccc(CNC(=O)C[C@H]2CC[C@H]3[C@H](COc4ccc(NC(=O)C5CC5)cc4C(=O)N3C)O2)cc1 the results were C2C12 statin inactive, S100A4 inh HTS inactive, Cneo AK release inactive, PGC1a acetyl inh inactive, SIRT5 block inactive and Ecoli rRNA inh inactive.
`C[C@@H]1CN([C@H](C)CO)C(=O)c2cccc(NS(=O)(=O)c3cccs3)c2O[C@@H]1CN(C)Cc1ccc(Oc2ccccc2)cc1` gave C2C12 statin 79, S100A4 inh HTS inactive, Cneo AK release inactive, PGC1a acetyl inh inactive, SIRT5 block inactive and Ecoli rRNA inh inactive.
For C=CCn1c(SCC(=O)NNC(=S)Nc2ccccc2)nnc1-c1ccccc1 the results were C2C12 statin inactive, S100A4 inh HTS inactive, Cneo AK release inactive, PGC1a acetyl inh inactive, SIRT5 block inactive and Ecoli rRNA inh -16.4.
COc1ccc(S(=O)(=O)N(C)C[C@H]2OCCCC[C@@H](C)Oc3ccc(NS(=O)(=O)c4cn(C)cn4)cc3C(=O)N([C@@H](C)CO)C[C@H]2C)cc1 was read as S100A4 inh HTS inactive, Cneo AK release inactive, SIRT5 block 16 and Ecoli rRNA inh inactive.
For O=C(N[C@H]1CC[C@H](CCNC(=O)C2CCC2)O[C@@H]1CO)c1ccncc1 the results were C2C12 statin inactive, S100A4 inh HTS inactive, Cneo AK release inactive, PGC1a acetyl inh inactive, SIRT5 block inactive and Ecoli rRNA inh inactive.
Oc1ccc(C=Nc2ccc(N3CCOCC3)cc2)c(O)c1 was read as Cneo AK release inactive and PGC1a acetyl inh 64.
`CCOC(=O)N1CCN(S(=O)(=O)c2cc(Br)cc3c2N(C(C)=O)C(C)C3)CC1` (stereo not drawn) gave C2C12 statin inactive, Cneo AK release inactive and PGC1a acetyl inh inactive.
`CC(=O)N1[C@H](CO)[C@H](c2ccccc2)[C@H]1CNC(=O)CN1CCOCC1` gave C2C12 statin inactive, S100A4 inh HTS inactive, Cneo AK release inactive, PGC1a acetyl inh inactive, SIRT5 block inactive and Ecoli rRNA inh inactive.
For C[C@H](CO)N1C[C@H](C)[C@H](CN(C)C(=O)NC2CCCC2)Oc2cc(/C=C/c3ccccc3)ccc2S1(=O)=O the results were C2C12 statin inactive, S100A4 inh HTS inactive, Cneo AK release inactive, PGC1a acetyl inh inactive, SIRT5 block 16.2 and Ecoli rRNA inh inactive.
`CC(=O)NC(CC(=O)N1CCN(C(C)=O)CC1)c1ccccc1` (stereo not drawn) gave C2C12 statin inactive, S100A4 inh HTS inactive, Cneo AK release inactive, SIRT5 block 25 and Ecoli rRNA inh inactive.
`C[C@H](CO)N1C[C@H](C)[C@H](CN(C)CC2CCCCC2)Oc2ccc(NS(=O)(=O)c3ccc(Cl)cc3)cc2CC1=O` gave C2C12 statin inactive, S100A4 inh HTS inactive, Cneo AK release inactive, PGC1a acetyl inh inactive, SIRT5 block 29.1 and Ecoli rRNA inh inactive.
`CC(=O)NC[C@H]1[C@@H](c2ccc(C3=CCCC3)cc2)[C@@H](CO)N1C(=O)C1CCC1` gave S100A4 inh HTS inactive, SIRT5 block inactive and Ecoli rRNA inh inactive.
For O=C(Nc1ccc2c(c1)[C@H]1C[C@@H](CC(=O)N3CCc4ccccc4C3)O[C@@H](CO)[C@H]1O2)c1ccc2c(c1)OCO2 the results were C2C12 statin inactive, S100A4 inh HTS inactive, Cneo AK release inactive, PGC1a acetyl inh inactive, SIRT5 block inactive and Ecoli rRNA inh inactive.
COc1ccc(OCc2cn(CC(=O)c3ccc(O)cc3)nn2)cc1 was read as C2C12 statin inactive, S100A4 inh HTS inactive, Cneo AK release inactive, PGC1a acetyl inh inactive, SIRT5 block inactive and Ecoli rRNA inh inactive.
`CCN(CC(=O)Nc1ccccc1OC)CC(=O)Nc1c(Cl)ccc(C)c1Cl` gave C2C12 statin inactive, S100A4 inh HTS inactive, Cneo AK release inactive, PGC1a acetyl inh inactive, SIRT5 block inactive and Ecoli rRNA inh -26.0.
`COc1ccc2c3c(n(C)c2c1)[C@@H](CO)N(C(=O)c1ccccn1)CC31CCN(C(=O)Cc2ccccc2)CC1` gave S100A4 inh HTS inactive, PGC1a acetyl inh inactive, SIRT5 block inactive and Ecoli rRNA inh inactive.
CNC[C@H]1OCCCC[C@@H](C)Oc2ccc(NC(=O)c3ccccc3)cc2C(=O)N([C@@H](C)CO)C[C@@H]1C was read as C2C12 statin inactive, PGC1a acetyl inh inactive and Ecoli rRNA inh inactive.
C[n+]1c(-c2ccccc2)cc2c(=Cc3ccccc3)c3ccccc3n21 was read as S100A4 inh HTS inactive and Ecoli rRNA inh inactive.
`C[C@@H]1CN([C@H](C)CO)S(=O)(=O)c2ccc(C#Cc3ccccn3)cc2O[C@H]1CN(C)Cc1ccccc1` gave C2C12 statin inactive, S100A4 inh HTS inactive, Cneo AK release 91.5, PGC1a acetyl inh inactive, SIRT5 block inactive and Ecoli rRNA inh inactive.
`O=C(Nc1cccc(Br)c1)c1ccc(CSc2ccccc2)cc1` gave S100A4 inh HTS inactive, Cneo AK release inactive, PGC1a acetyl inh inactive, SIRT5 block 23.6 and Ecoli rRNA inh inactive.
C[C@@H](NC(=O)C[C@@H]1C[C@H]2c3cc(NC(=O)CN(C)C)ccc3O[C@H]2[C@@H](CO)O1)c1ccccc1 was read as C2C12 statin inactive, S100A4 inh HTS inactive, Cneo AK release inactive, PGC1a acetyl inh inactive, SIRT5 block inactive and Ecoli rRNA inh inactive.
For CC(=O)OC1CCC2(C)C(CCC3C2CC(=O)C2(C)C3CC(C3CCCC3=O)C2C(C)=O)C1 (stereo not drawn) the results were C2C12 statin inactive, S100A4 inh HTS inactive, Cneo AK release inactive, SIRT5 block 15 and Ecoli rRNA inh inactive.
